Assay results of several laboratories.
Lines come from different studies, so protocols differ.
Target: Myosin light chain kinase, smooth muscle (MYLK, Homo sapiens, UniProt Q15746)

O=C(NCCCN1CCOCC1)c1ccc(Nc2nccc(-c3cc4ccccc4s3)n2)cc1  remaining binding (binding; competition with immobilised ligand; 1 µM): 94%
CCN1CCN(Cc2ccc(C(=O)Nc3ccc(C)c(Oc4ccc5c(c4)CC(=O)N5)c3)cc2C(F)(F)F)CC1  remaining binding (binding; competition with immobilised ligand; 1 µM): 100%
CN(C)c1nccc(-c2cnn3ncccc23)n1  remaining binding (binding; 1 µM): 63%
O=C(c1ccc(Nc2nccc(-c3cc4ccccc4s3)n2)cc1)N1CCC(N2CCCC2)CC1  remaining binding (binding; competition with immobilised ligand; 1 µM): 61%
O=C(O)[C@@H]1[C@@H](Cn2nnc3ccccc3c2=O)CC[C@H]1C(=O)c1ccc(OCCC2CCOCC2)cc1  remaining binding (cell-free assay; competition with immobilised ligand; 1 µM): 100%
O=C(c1ccc(Nc2ncc(Cl)c(-c3ccc(Cl)s3)n2)cc1)N1CCC(N2CCCC2)CC1  remaining binding (binding; competition with immobilised ligand; 1 µM): 66%
COc1ccnn2ncc(-c3ccnc(N(C)C)n3)c12  remaining binding (binding; 1 µM): 100%
COc1cnc(Nc2cccc(S(N)(=O)=O)c2)nc1N1CCN(c2ccccc2)C(=O)C1  remaining binding (binding; competition with immobilised ligand; 1 µM): 97%
F[C@@H]1CCN(c2nccc(-c3cnn4ncccc34)n2)C1  remaining binding (binding; 1 µM): 72%
CCCCN(CCCC)C(=O)CN1C[C@H](c2cc(OC)c3c(c2)OCO3)[C@@H](C(=O)O)[C@@H]1CC(C)(C)CCC  remaining binding (cell-free assay; competition with immobilised ligand; 1 µM): 100%
N[C@H]1CCN(c2nccc(-c3cnn4ncccc34)n2)C1  remaining binding (binding; 1 µM): 81%
COc1cnc(Nc2cccc(S(N)(=O)=O)c2)nc1N1CCN(c2ccccc2)CC1  remaining binding (binding; competition with immobilised ligand; 1 µM): 70%
Cc1cc(C)c(-n2ccn3nc(-c4cccnc4)cc23)cc1NC(=O)c1cc(C#N)cc(S(F)(F)(F)(F)F)c1  remaining binding (cell-free assay; competition with immobilised ligand; 0.1 µM): 57.7%
CN(C)c1ncc(F)c(-c2cnn3ncccc23)n1  remaining binding (binding; 1 µM): 98%
CO[C@@H](C)c1c(Nc2ccc([C@H](N(C)C(=O)C3CCS(=O)(=O)CC3)C(F)(F)F)cc2)cnc2cc(Cl)nn12  remaining binding (cell-free assay; competition with immobilised ligand; 1 µM): 95%
CC1CCCN1c1nccc(-c2cnn3ncccc23)n1 (centres unmarked)  remaining binding (binding; 1 µM): 97%
COc1cccc(CNC(=O)c2nc3scc(COCc4ccc(C(=O)O)cc4)c3c(=O)[nH]2)c1  remaining binding (cell-free assay; competition with immobilised ligand; 1 µM): 100%
O=C(NCC1CCOCC1)c1n[nH]cc1NC(=O)c1c(F)cccc1F  remaining binding (binding; competition with immobilised ligand; 1 µM): 70%
FC(F)(F)c1ccc2c(c1)nc(-c1cccnc1)n2C1CC1  remaining binding (cell-free assay; competition with immobilised ligand; 1 µM): 100%
C[C@@H](c1ccc(-n2cnc3c(N)ncnc32)cc1)N1CCc2nn(C)c(Cc3ccccc3)c2C1=O  remaining binding (binding; competition with immobilised ligand; 0.1 µM): 94%
